Screening results from PubChem BioAssay.
STEP inh: STEP phosphatase inhibitors, primary screen, biochemical, fluorescence intensity, uHTS. Tyrosine-protein phosphatase non-receptor type 5 (Homo sapiens), P54829. recombinant STEP, OMFP fluorogenic substrate. inhibition, % at 20 µM. 360,000 tested, 0.25% active. AID 588621, 2011;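 active = inhibition at 20 µM, scaled per plate between control wells, above about 37%, limit read from the data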;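 also: 0% = DMSO with enzyme and substrate and 100% = substrate only without enzyme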
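material = STEP tyrosine phosphatase | reagent = fluorogenic phosphatase substrate OMFP at 25 µM final | doses = single compound dose of 20 µM, 1% DMSO final | schedule = 20 min reaction, room temperature, in the dark | measured by = fluorescence, 480/540 nm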
SUMO1 PPI mod: modulators of SUMO1 protein-protein interactions, primary screen, biochemical, uHTS; 360,000 tested, 0.33% active; AID 602429, 2012; SUMO1 binding to a labelled peptide, TR-FRET, 1 h; inhibition, % at 20 µM; in the data active = inhibition above about 37%
Scp1 inh: Scp-1 phosphatase inhibitors, primary screen, biochemical, colorimetric, uHTS | Carboxy-terminal domain RNA polymerase II polypeptide A small phosphatase 1 (Homo … | Recombinant Scp1, phosphopeptide, malachite green phosphate absorbance | inhibition, % at 20 µM | 340,000 tested, 0.88% active;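 active = inhibition above about 50% at 20 µM, limit read from the data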;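 also: plate controls were DMSO wells with enzyme for no effect and wells lacking enzyme for full effect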
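Material – SCP-1 phosphatase catalytic domain, residues 76-261 · Buffer or medium – Acidic Tris acetate buffer with magnesium and detergent · Also added – Phospho 17-mer peptide substrate · Compound – single 20 µM dose, 1% DMSO · Times – 45 min room-temperature reaction, 5 min colour, 30 min stabiliser · Technique – Phosphate-binding colour reagent, absorbance read at 630 nm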
DNMT1 block: human DNMT1 methyltransferase inhibitors, primary screen, biochemical, molecular beacon, fluorescence, HinP1I cleavage, uHTS; inhibition (reported as % activation of signal), % at 10 µM; 360,000 tested, 0.83% active; DNA (cytosine-5)-methyltransferase 1 (Homo sapiens), P26358; in the data active = inhibition above about 50%
Target sequence (P26358 504-1616 limits assumed): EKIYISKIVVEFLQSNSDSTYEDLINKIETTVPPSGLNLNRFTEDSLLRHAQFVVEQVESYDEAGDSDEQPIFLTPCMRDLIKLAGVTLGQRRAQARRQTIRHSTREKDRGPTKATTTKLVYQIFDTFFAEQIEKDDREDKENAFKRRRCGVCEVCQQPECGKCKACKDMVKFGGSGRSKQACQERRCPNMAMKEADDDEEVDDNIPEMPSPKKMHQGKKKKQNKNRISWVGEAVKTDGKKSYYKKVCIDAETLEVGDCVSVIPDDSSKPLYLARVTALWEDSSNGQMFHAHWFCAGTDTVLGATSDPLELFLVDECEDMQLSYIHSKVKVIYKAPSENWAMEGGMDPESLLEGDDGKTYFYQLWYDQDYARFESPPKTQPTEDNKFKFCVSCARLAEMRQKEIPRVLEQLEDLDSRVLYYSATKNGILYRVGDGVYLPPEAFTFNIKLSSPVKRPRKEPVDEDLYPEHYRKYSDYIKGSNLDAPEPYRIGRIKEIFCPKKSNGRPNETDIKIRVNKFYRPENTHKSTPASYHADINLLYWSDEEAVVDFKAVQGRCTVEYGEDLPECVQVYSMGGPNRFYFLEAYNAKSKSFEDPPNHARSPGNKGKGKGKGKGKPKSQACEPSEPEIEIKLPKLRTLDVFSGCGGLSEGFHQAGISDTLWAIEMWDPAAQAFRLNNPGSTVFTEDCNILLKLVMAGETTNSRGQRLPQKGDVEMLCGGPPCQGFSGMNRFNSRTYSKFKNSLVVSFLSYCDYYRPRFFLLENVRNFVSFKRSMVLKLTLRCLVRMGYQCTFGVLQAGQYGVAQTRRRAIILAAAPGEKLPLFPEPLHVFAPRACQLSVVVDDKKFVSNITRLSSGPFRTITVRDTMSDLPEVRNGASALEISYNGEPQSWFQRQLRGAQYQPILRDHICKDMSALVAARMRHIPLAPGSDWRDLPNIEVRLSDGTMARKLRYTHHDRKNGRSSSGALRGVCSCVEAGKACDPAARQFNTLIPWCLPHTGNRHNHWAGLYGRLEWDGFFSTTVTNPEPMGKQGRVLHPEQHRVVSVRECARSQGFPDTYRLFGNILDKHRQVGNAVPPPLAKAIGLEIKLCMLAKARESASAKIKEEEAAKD
CSN deneddyl inh: inhibitors of CSN-mediated cullin deneddylation, primary screen, biochemical, fluorescence polarization, uHTS. Purified CSN, SCF-Nedd8-OG deneddylation. inhibition, % at 12.5 µM. 360,000 tested, 0.38% active;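 active = pattern-corrected inhibition above about 35%, with an unprinted fluorescence ratio check between 0.5 and 1.5, limit read from the data, passing the limit was not always enough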;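 also: 0% = enzyme with substrate and 100% = substrate without enzyme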
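Test system: Human Csn5 produced in HEK293T cells | Compound: 12.5 µM single point | Times: 90 min, room temperature | Signal: Fluorescence polarization readout | Read-out basis: % inhibition of substrate cleavage by Csn5 | Controls: no-enzyme wells high, enzyme-with-substrate wells low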
LMPTP block: LMPTP phosphatase inhibitors, primary screen, biochemical, fluorescence intensity, uHTS | inhibition, % at 20 µM | AID 651560, 2012 | Low molecular weight phosphotyrosine protein phosphatase (Homo sapiens), P24666 | 360,000 tested, 0.22% active | recombinant LMPTP-A, OMFP fluorogenic substrate;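 active = compounds that cut the enzyme signal by at least half of the control window in the single-dose screen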;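 also: plate controls were DMSO wells with enzyme plus substrate for no effect and substrate without enzyme for full effect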
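Test system: LMPTP-A, protein tyrosine phosphatase of low molecular weight; Input: 0.625 nM enzyme; Incubation: 50 min dark incubation at room temperature; Signal: endpoint fluorescence intensity from OMFP dephosphorylation; Read-out basis: % inhibition versus control wells.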
Active calls of the source: *. Most compounds without a hit are left out; they make up all but 2% or so of the library.

Results for COc1ccc(/C=N/NC(=O)c2ccccc2OC)cc1COc1ccc(C)cc1 ?
STEP inh: 1.6; SUMO1 PPI mod: 0.9; Scp1 inh: -8.3; DNMT1 block: 8.3; CSN deneddyl inh: 4.5; LMPTP block: -0.6

Results for Cc1nc(CSc2nsc(/C=C/N(C)C)c2C#N)cs1 ?
STEP inh: -1.4; SUMO1 PPI mod: -8.8; Scp1 inh: -1.2; DNMT1 block: -10.9; CSN deneddyl inh: 44.9*; LMPTP block: 1.5

How did Cc1ccc(S(=O)(=O)/N=C2\C=C(Nc3ccc(O)cc3)C(=O)c3ccccc32)cc1 do in these assays?
STEP inh: 4.2; SUMO1 PPI mod: 12.1; Scp1 inh: -10.2; DNMT1 block: 52.7*; CSN deneddyl inh: 4.2; LMPTP block: 9.2

What do the screens show for `COc1cc([C@H]2c3[nH]c4ccccc4c3C[C@H]3C(=O)N4[C@@H](c5cc(OC)c(OC)c(OC)c5)c5[nH]c6ccccc6c5C[C@H]4C(=O)N23)cc(OC)c1OC`?
STEP inh: -3.2; SUMO1 PPI mod: 13.2; Scp1 inh: -0.2; DNMT1 block: 52.0*; CSN deneddyl inh: -0.1; LMPTP block: 3.5

What do the screens show for `O=C(N/N=C/c1ccncc1)c1cc2c(ccc3ccccc32)o1`?
STEP inh: 2.9; SUMO1 PPI mod: 52.5*; Scp1 inh: 8.6; DNMT1 block: -0.9; CSN deneddyl inh: 12.2; LMPTP block: 5.9

Results for O=C1NC[C@H](CC2CCCCC2)N(CCc2cccc3ccccc23)C1=O ?
SUMO1 PPI mod: 8.4; CSN deneddyl inh: 59.7*; LMPTP block: 3.9

What do the screens show for `Cc1ccc(C(=O)Nn2cnc3ccccc3c2=O)cc1C`?
STEP inh: -2.4; SUMO1 PPI mod: 7.0; Scp1 inh: -9.7; DNMT1 block: 0.3; CSN deneddyl inh: -1.8; LMPTP block: -1.7

Results for COc1ccc(NC(=O)Cc2cccs2)c(OC)c1 ?
STEP inh: -0.5; SUMO1 PPI mod: 0.6; Scp1 inh: 2.5; DNMT1 block: -2.3; CSN deneddyl inh: -1.0; LMPTP block: -0.2

What do the screens show for `CCOC(=O)C1CCN(C(=O)COC(=O)c2c(C)c(CC)nc3ccccc23)CC1`?
STEP inh: 1.5; SUMO1 PPI mod: -1.5; Scp1 inh: -3.9; DNMT1 block: -0.1; CSN deneddyl inh: 0.7; LMPTP block: -1.4

How did CSc1nc(-c2ccccc2)nc(NC(C)=O)c1C(C)=O do in these assays?
STEP inh: 2.4; SUMO1 PPI mod: 2.6; Scp1 inh: -8.3; DNMT1 block: -3.0; CSN deneddyl inh: -3.1; LMPTP block: 0.0

Results for CC(=O)Nc1ccc(S(=O)(=O)N(C)CC(=O)OCC(=O)N2CCCCCC2)cc1 ?
STEP inh: -2.1; SUMO1 PPI mod: 0.0; Scp1 inh: -8.3; DNMT1 block: -1.3; CSN deneddyl inh: -4.2; LMPTP block: -0.9

Results for O=C(CSc1nnc(Cc2cccs2)n1C1CC1)NC1CCS(=O)(=O)C1 (stereo not drawn) ?
STEP inh: -3.8; SUMO1 PPI mod: -7.7; Scp1 inh: 3.5; DNMT1 block: 3.7; CSN deneddyl inh: 1.0; LMPTP block: -0.4

How did O=C1NC[C@H](CC2CCCCC2)N(CCc2cc(C(F)(F)F)cc(C(F)(F)F)c2)C1=O do in these assays?
SUMO1 PPI mod: 6.5; CSN deneddyl inh: 48.3*; LMPTP block: 2.1
